Laboratory results reported in ChEMBL document CHEMBL4007469, “Design and synthesis of dalbergin analogues and evaluation of anti-osteoporotic activity” (Bioorg Med Chem Lett, 2017).
Active and inactive are the calls of the source. No cut-off for these calls is given here.

Experiments:
Mus musculus [1] = experiment: In vivo induction of osteogenesis in Balb/c mouse assessed as increase in Runx2 mRNA level in calvaria at 1 mg/kg/day, sc over calvarial surface for 5 consecutive days by RT-PCR method relative to control; type: functional
Method in brief: (§1)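 Three-week-old Balb/c mice (3 per group) injected subcutaneously over the calvarial surface daily for 5 consecutive days at 0.1, 0.5, 1 and 5 mg/kg/day. Calvaria fixed in 4% formaldehyde, paraffin-embedded, H&E-stained; tetracycline and calcein (20 mg/kg each, ip) given for MAR/BFR histomorphometry; calvarial mRNA by RT-PCR. Mean ± SE, three independent experiments, versus untreated.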

Mus musculus [2] = experiment: Anti-osteoporotic activity in ovariectomized postmenopausal Balb/c mouse model assessed as induction of femur bone marrow cell differentiation by measuring increase in ALP activity at 1 mg/kg, po qd via gavage for 6 weeks relative to control; type: functional
Method in brief: (§2)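 Ovariectomized 8-week-old female Balb/c mice given 1.0 mg/kg/day orally by gavage for 6 weeks; bone marrow cells then cultured ex vivo. ALP activity read at 405 nm; mineralized nodules stained with Alizarin Red at day 21 of culture. Mean ± SE versus OVx group.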

[3] = Induction of osteoblast differentiation in mouse calvarial cells assessed as compound concentration required for maximum increase in ALP activity using PNPP as substrate after 48 hrs; type: functional, Calvarial cell
[4] = Induction of osteoblast differentiation in mouse calvarial cells assessed as increase in ALP activity using PNPP as substrate after 48 hrs; type: functional, cell-based; conditions: Calvarial cell
Mus musculus [5] = experiment: In vivo induction of osteogenesis in Balb/c mouse assessed as bone formation at 5 mg/kg/day, sc over calvarial surface for 5 consecutive days by hematoxylin and eosin staining based fluorescence microscopic method; type: functional, organism-based; method in brief: as §1
Mus musculus [6] = experiment: In vivo induction of osteogenesis in Balb/c mouse assessed as increase in mineral appositional rate in calvaria at 0.1 to 1 mg/kg/day, sc over calvarial surface for 5 consecutive days by fluorochromes tetracycline and calcein labeling based histomorphometric analysis; type: functional, organism-based; method in brief: as §1
Mus musculus [7] = experiment: Anti-osteoporotic activity in ovariectomized postmenopausal Balb/c mouse model assessed as improvement in micro-artchitectural parameter in tibia by measuring structural model index at 1 mg/kg, po qd via gavage for 6 weeks by micro CT-scan analysis (reference value: 2.32 +/- 0.08); type: functional
Method in brief: (§3)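 Female Balb/c mice, 8 weeks old, ovariectomized, 6 weeks osteopenia development, then 1.0 mg/kg/day or gum acacia vehicle by oral gavage once daily for 6 weeks (sham, OVx and treated groups). Bones collected after sacrifice for micro-CT of trabecular microarchitecture (BV/TV, Tb.N, Tb.Th, Tb.Sp, SMI) and biomechanical testing of femur and vertebrae (energy, stiffness); mean ± SE versus OVx.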

Mus musculus [8] = experiment: Anti-osteoporotic activity in ovariectomized postmenopausal Balb/c mouse model assessed as improvement in micro-artchitectural parameter in vertebrae by measuring trabecular number at 1 mg/kg, po qd via gavage for 6 weeks by micro CT-scan analysis (reference value: 2.24 +/- 0.16 /millimeter); type: functional; method in brief: as §3
Mus musculus [9] = experiment: Anti-osteoporotic activity in ovariectomized postmenopausal Balb/c mouse model assessed as improvement in micro-artchitectural parameter in vertebrae by measuring trabecular separation at 1 mg/kg, po qd via gavage for 6 weeks by micro CT-scan analysis (reference value: 0.288 +/- 0.021 millimeter); type: functional; method in brief: as §3
Mus musculus [10] = experiment: Anti-osteoporotic activity in ovariectomized postmenopausal Balb/c mouse model assessed as improvement in micro-artchitectural parameter in vertebrae by measuring structural model index at 1 mg/kg, po qd via gavage for 6 weeks by micro CT-scan analysis (reference value: 1.78 +/- 0.08); type: functional; method in brief: as §3
Mus musculus [11] = experiment: Anti-osteoporotic activity in ovariectomized postmenopausal Balb/c mouse model assessed as induction of femur bone marrow cell mineralization at 1 mg/kg, po qd via gavage for 6 weeks measured on day 21 post dose by alizarin red-S staining based assay relative to control; type: functional; method in brief: as §2
Mus musculus [12] = experiment: Anti-osteoporotic activity in ovariectomized postmenopausal Balb/c mouse model assessed as increase in ALP gene expression in femur bone at 1 mg/kg, po qd via gavage for 6 weeks by RT-PCR method; type: functional, organism-based
Method in brief: (§4)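 Eight-week-old female Balb/c mice, ovariectomized and left 6 weeks for osteopenia to develop; groups sham+vehicle, OVx+vehicle, OVx+1.0 mg/kg/day, dosed once daily by oral gavage for 6 weeks in gum acacia/distilled water vehicle. Mice kept at 21°C, 12 h light/dark, chow and water ad libitum. Femoral bone mRNA or serum measured after sacrifice; mean ± SE versus OVx group.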

Mus musculus [13] = experiment: Anti-osteoporotic activity in ovariectomized postmenopausal Balb/c mouse model assessed as femur bone breaking strength by measuring energy at 1 mg/kg, po qd via gavage for 6 weeks by micro CT-scan analysis (reference value: 2.6 +/- 0.18 mJ); type: functional; method in brief: as §3
Mus musculus [14] = experiment: Anti-osteoporotic activity in ovariectomized postmenopausal Balb/c mouse model assessed as vertebrae compressive strength by measuring energy at 1 mg/kg, po qd via gavage for 6 weeks by micro CT-scan analysis (reference value: 224.75 +/- 1.06 mJ); type: functional; method in brief: as §3
Mus musculus [15] = experiment: Anti-osteoporotic activity in ovariectomized postmenopausal Balb/c mouse model assessed as mineral apposition rate at 1 mg/kg, po qd via gavage for 6 weeks by fluorochromes tetracycline and calcein labeling based histomorphometric analysis (reference value: 0.099 +/- 0.01 umeter/day); type: functional
Mus musculus [16] = experiment: Estrogenic effect in uterine of ovariectomized postmenopausal Balb/c mouse model assessed as total uterine area at 1 mg/kg, po qd via gavage for 6 weeks (reference value: 837.2 +/- 36.09 um2); type: ADME, organism-based; conditions: in vivo, 1008 h
Mus musculus [17] = experiment: Estrogenic effect in uterine of ovariectomized postmenopausal Balb/c mouse model assessed as luminal area at 1 mg/kg, po qd via gavage for 6 weeks (reference value: 57.5 +/- 1.19 um2); type: ADME, organism-based; conditions: in vivo, 1008 h
Mus musculus [18] = experiment: Estrogenic effect in uterine of ovariectomized postmenopausal Balb/c mouse model assessed as luminal epithelial height at 1 mg/kg, po qd via gavage for 6 weeks (reference value: 0.55 +/- 0.03 umeter); type: ADME, organism-based; conditions: in vivo, 1008 h
Mus musculus [19] = experiment: Anti-osteoporotic activity in ovariectomized postmenopausal Balb/c mouse model assessed as increase in BMP2 gene expression in femur bone at 1 mg/kg, po qd via gavage for 6 weeks by RT-PCR method; type: functional, organism-based; method in brief: as §4
Mus musculus [20] = experiment: Anti-osteoporotic activity in ovariectomized postmenopausal Balb/c mouse model assessed as increase in OCN gene expression in femur bone at 1 mg/kg, po qd via gavage for 6 weeks by RT-PCR method; type: functional, organism-based; method in brief: as §4
Mus musculus [21] = experiment: Anti-osteoporotic activity in ovariectomized postmenopausal Balb/c mouse model assessed as increase in COL1 gene expression in femur bone at 1 mg/kg, po qd via gavage for 6 weeks by RT-PCR method; type: functional, organism-based; method in brief: as §4
Mus musculus [22] = experiment: Anti-osteoporotic activity in ovariectomized postmenopausal Balb/c mouse model assessed as decrease in RANKL mRNA expression at 1 mg/kg, po qd via gavage for 6 weeks by RT-PCR method; type: functional, organism-based; method in brief: as §4
Mus musculus [23] = experiment: Anti-osteoporotic activity in ovariectomized postmenopausal Balb/c mouse model assessed as decrease in TRAP mRNA expression at 1 mg/kg, po qd via gavage for 6 weeks by RT-PCR method; type: functional, organism-based; method in brief: as §4
Mus musculus [24] = experiment: Osteogenic activity in Balb/c mouse drill-hole fracture model assessed as increase in Runx2 mRNA level at 1 mg/kg, po qd via gavage for 21 days by RT-PCR method

In the case of COc1cc2oc(=O)cc(-c3ccccc3)c2cc1OCCCCCN1CCN(C)CC1, the “fold change (FC)” value (Mus musculus [1]) is reported as 4, the “fold change (FC)” value (Mus musculus [2]) is reported as 2 and the “Concentration giving maximal ALP increase” value [3] is reported as 1 pM. For the same molecule, the EC50 [4] was 2.3 µM, the Activity (Mus musculus [5]) was “inactive” and the Activity (Mus musculus [6]) was “Active”. The Activity_index (Mus musculus [7]) was 1.84, the Activity (Mus musculus [8]) was 4.63 /millimeter and the Activity (Mus musculus [9]) was 0.167 mm. For the same molecule, the Activity_index (Mus musculus [10]) was 1.07, the Activity (Mus musculus [11]) was 50% and the Activity (Mus musculus [12]) was “Active”. For the same molecule, the Activity (Mus musculus [13]) was 4.55 mJ, the Activity (Mus musculus [14]) was 262.55 mJ and the Activity (Mus musculus [15]) was 0.177 micrometer/day. It also gave an Activity (Mus musculus [16]) of 958.6 um2, an Activity (Mus musculus [17]) of 75.75 um2 and an Activity (Mus musculus [18]) of 0.66 um. For the same molecule, the Activity (Mus musculus [19]) was “Active”, the Activity (Mus musculus [20]) was “Active” and the Activity (Mus musculus [21]) was “Active”. The Activity (Mus musculus [22]) was “Active”, the Activity (Mus musculus [23]) was “Active” and the Activity (Mus musculus [24]) was “Active”.
